Assays:
[1] = Inhibition of HCV NS5B RNA polymerase S282T mutant assessed as incorporation of 32P-UMP into RNA; design: species or system Hepacivirus hominis
In short: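 Purified 21-aa C-terminally truncated NS5B (S282T; wild type for comparison) on minus-IRES template, run in 50 mM HEPES pH 7.5 with 1 mM MgCl2, 0.75 mM MnCl2, 2 mM DTT and [α-32P]UTP at 27°C. Natural substrate and inhibitor were both varied against fixed remaining NTPs (UTP 10 μM, others 100 μM). Product was membrane-captured and counted. Ki was obtained by fitting a competitive inhibition equation.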

[2] = Inhibition of HCV NS5B RNA polymerase assessed as incorporation of 32P-UMP into RNA; design: species or system Hepacivirus hominis
In short: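 Steady-state Ki against truncated NS5B (wild-type and S282T) on minus IRES template, 27°C, HEPES pH 7.5 with Mg2+/Mn2+/DTT and [α-32P]UTP. For ATP analog, UTP 10, GTP and CTP 100 μM, ATP and inhibitor varied. For CTP analogs, UTP 10, ATP and GTP 100 μM, CTP and inhibitor varied. Membrane-bound product counted, rates fit to competitive inhibition.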

SMILES | Ki [1] | Ki [2]
C[C@@]1(F)[C@H](O)[C@@H](COP(=O)(O)OP(=O)(O)OP(=O)(O)O)O[C@H]1n1ccc(N)nc1=O [PSI-6130-TP] | 2.5 µM | 4.3 µM
C[C@@]1(O)[C@H](O)[C@@H](COP(=O)(O)OP(=O)(O)OP(=O)(O)O)O[C@H]1n1ccc(N)nc1=O [2'-C-METHYLCYTIDINE TRIPHOSPHATE] | 3.8 µM | 1.6 µM
C[C@@]1(O)[C@H](O)[C@@H](COP(=O)(O)OP(=O)(O)OP(=O)(O)O)O[C@H]1n1cnc2c(N)ncnc21 | 21.8 µM | 1.5 µM

Reference: ChEMBL document CHEMBL1142170, “Mechanism of activation of beta-D-2'-deoxy-2'-fluoro-2'-c-methylcytidine and inhibition of hepatitis C virus NS5B RNA polymerase” (Antimicrob Agents Chemother, 2007)
